RGS4 pot: RGS4 potentiation or activation | hit rate 0.92% among 310,000 | HEK293 M3R/inducible RGS4, carbachol calcium flux Fluo4; hits give low values | B-score at 10 µM;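 active means B-score of the integrated calcium signal more than 4 SD below the library mean, with starting fluorescence not abnormally high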;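 further: negative B-score means reduced calcium response which marks RGS4 activation or potentiation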
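test system = HEK293 cells with stable M3R and inducible RGS4 | schedule = recording 10 s baseline at 1 Hz, 100 s post-agonist | technique = Fluo4-AM (2 µM) calcium-flux fluorescence, kinetic read | measure = Agonist-evoked peak-minus-minimum fluorescence over baseline, integrated ratio, B score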
MrgX1 antagonist: blocks BAM8-22 activation of human MrgX1 receptor; Q96LB2; AID 588676; MRGX1-HEK293 calcium flux, Fluo-4, BAM8-22 antagonism; hits give low values; hit rate 1.3% among 310,000; B-score at 10 µM;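 active means calcium-response B-score plate-corrected more than 3 library SD below zero, starting fluorescence within 5 deviations, no agonist response on first addition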;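 further: peak minus trough fluorescence over baseline after final BAM8-22 challenge near maximal dose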
Target sequence (Q96LB2 whole entry, looked up): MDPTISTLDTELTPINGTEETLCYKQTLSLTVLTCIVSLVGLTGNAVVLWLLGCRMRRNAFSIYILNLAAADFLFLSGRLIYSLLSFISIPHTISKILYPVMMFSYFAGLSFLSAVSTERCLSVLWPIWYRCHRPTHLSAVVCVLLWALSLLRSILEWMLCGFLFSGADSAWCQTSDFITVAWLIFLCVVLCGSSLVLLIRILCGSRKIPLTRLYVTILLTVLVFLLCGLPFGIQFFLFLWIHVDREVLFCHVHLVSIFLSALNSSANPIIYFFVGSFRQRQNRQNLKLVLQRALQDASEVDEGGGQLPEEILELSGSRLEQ
RGS4 inh: human RGS4 inhibition; P49798; HEK293 M3R/RGS4 inducible, Fluo-4 calcium flux; hits give high values; triggered by carbachol at its EC20; B-score at 10 µM; hit rate 0.45% among 310,000; AID 463165;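 active means B-score, a plate-corrected calcium signal, over three deviations above library mean, with baseline fluorescence within five deviations of library mean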;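 further: RGS4 expression induced by doxycycline in cells with stable M3 receptor; B-score is computed from the integrated fluorescence ratio over baseline after carbachol; higher B-score means a larger calcium signal and so more RGS4 inhibition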
Target sequence (P49798 whole entry, looked up): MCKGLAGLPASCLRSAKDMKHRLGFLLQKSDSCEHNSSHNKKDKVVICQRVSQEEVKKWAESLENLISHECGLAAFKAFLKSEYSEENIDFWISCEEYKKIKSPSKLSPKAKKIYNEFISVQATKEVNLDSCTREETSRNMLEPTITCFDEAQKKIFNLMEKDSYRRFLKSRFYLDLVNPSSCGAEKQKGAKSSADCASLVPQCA
MrgX1 ag: agonists of human MrgX1 receptor; MrgX1-HEK293 cells, Fluo-4 calcium fluorescence, agonist mode; hits give high values; B-score at 10 µM; hit rate 0.44% among 310,000; AID 588627;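 active means calcium response B-score plate-corrected fluorescence ratio at least 3 library SD, with starting fluorescence B-score inside 5 SD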
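Test system: Stable human MrgX1 HEK293 cell line | Schedule: Overnight plating before 1 h dye loading | Read-out basis: Baseline-normalised fluorescence change ratio, B-scored | Detection: Kinetic calcium dye fluorescence, Fluo-4 NW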
MrgX1 allo act: allosterically activates human MrgX1 receptor signaling; B-score at 10 µM; hit rate 0.63% among 310,000; MrgX1-HEK293, Fluo-4 calcium flux, FDSS; hits give high values; Q96LB2;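 active means plate-corrected calcium response at least 3 library SD above typical, normal starting fluorescence, not activating the receptor alone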;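 further: compound read alongside a low EC10 to EC30 dose of BAM8-22 agonist; peak minus trough fluorescence over baseline measured at the second addition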
* hit, by the source's call; i = inactive; nt = not tested or not shown. An excerpt weighted towards active compounds, which were near 3.5% of everything screened.

SMILES	RGS4 pot	MrgX1 antagonist	RGS4 inh	MrgX1 ag	MrgX1 allo act
CCC(C)Sc1ccc(-c2nc3ccc(C)cn3c2NCc2ccccc2)cc1OC (stereo not drawn)	-8.6*	i	i	i	i
Cc1cccc(C(=O)NN2C(=O)C3C(c4ccccc4)C=CC(c4ccccc4)C3C2=O)c1 (stereo not drawn)	-7.09*	i	i	i	i
Nc1nc(-c2ccccc2)c(-c2ccc([N+](=O)[O-])cc2)s1	i	-5.1*	i	i	i
S=C(NCCc1ccccc1)N/N=C/C1CCCCC1	i	i	i	i	9.07*
COc1ccc(N2CC(C(=O)N[C@@H](C)C(=O)NCc3ccccc3OC)CC2=O)cc1 (stereo partly drawn)	i	i	i	i	i
COc1ccc(-c2c(C#N)c(N)nc3sc(C(=O)c4ccccc4)c(N)c23)cc1	i	i	i	i	i
CC1=CN2C(=N)/C(=C/c3ccc(C)o3)C(=O)N=C2S1	i	i	i	i	15.3*
CCN(/N=C/C=C/c1ccccc1)c1cc(=O)n(C)c(=O)[nH]1	i	-5.61*	i	i	i
O=C(CN1CCCCC1)N1CCCc2ccccc21	i	i	i	i	i
COc1ccc(C(=O)Nc2ccc(NC(=O)Cc3ccccc3)cn2)cc1	i	i	i	i	i
O=C(CCN1C(=O)/C(=C\c2ccccc2)SC1=S)Nc1ccc(C(=O)O)cc1	i	i	i	i	14*
O=C(Nc1ccc(Cl)cc1)Nc1ccc(N2CCCC2)c(S(=O)(=O)Nc2ccccc2Cl)c1	i	-5.98*	i	i	i
Cc1ccc(-n2nc3c(=O)n(CCCC(=O)N4CCC(C(N)=O)CC4)nc(C)c3c2C)cc1	i	i	i	i	i
COc1ccc(/C=C\C(=O)Oc2cccc(/C=N/NC(=O)Cc3ccc(OC)c(OC)c3)c2)cc1	i	-5.48*	i	i	i
O=C(CCSc1ccccc1)Nc1nnc(-c2cccs2)o1	i	i	i	i	i
CCOC(=O)c1c(NC(=O)CSc2nnc(-c3cccc(C)c3)n2CC)sc(C(C)=O)c1C	-6.96*	i	i	i	i
CCOC(=O)[C@@H]1[C@H]2COc3cc(OC)ccc3[C@@H]2N2C(=O)N(c3ccc(Br)cc3)C(=O)[C@]12C	i	i	i	i	i
Cc1noc(C)c1COC(=O)c1cccc(S(=O)(=O)N2CCOCC2)c1	i	i	i	i	i
O=C(NC1CCCCC1)C(c1ccccn1)N(C(=O)c1csnn1)c1ccccc1F (stereo not drawn)	i	i	i	i	i
O=C(N/N=C/c1ccccn1)c1cc(Br)ccc1O	i	i	i	26.9*	i
COc1cccc2sc(N(CCN(C)C)C(=O)c3ccc4c(c3)CCCC4)nc12	i	i	i	i	6.68*
CCOc1cc(/C=C2/NC(=O)N(CC(=O)Nc3cccc(C)c3)C2=O)ccc1OC	i	-7.06*	i	i	i
COc1ccc(OC)c(CN2CCN(C(=O)c3cccc(S(=O)(=O)Nc4ccccc4OC)c3)CC2)c1	i	i	i	i	i
CCN1CCN(CCNC(=O)c2ccc(/C=C3/Sc4ccccc4N(Cc4cccc(Cl)c4)C3=O)cc2)CC1	-9.9*	i	i	i	i
CC(C)N1CCN(c2ccc(S(=O)(=O)N3CCOCC3)cn2)CC1	i	i	i	i	i
SMILES	RGS4 pot	MrgX1 antagonist	RGS4 inh	MrgX1 ag	MrgX1 allo act
CN1CCN(CCCNC(=O)c2ccc(/C=C3\Sc4ccccc4N(Cc4ccccc4F)C3=O)cc2)CC1	i	nt	i	nt	nt
O=C(CCCc1nc(-c2ccc(Cl)cc2)no1)NC1CCCC1	i	i	i	i	i
O=C(NCCO)Nc1ccc2nsnc2c1	i	i	i	i	i
O=C(CN1C(=O)S/C(=C\c2cc(Cl)c(O)c(Cl)c2)C1=O)Nc1ccccc1	i	i	i	27.3*	i
CC1=NN(c2ccc(C)cc2C)C(=O)C1C(c1ccccc1)C1C(=O)N(c2ccc(C)cc2C)N=C1C (stereo not drawn)	i	i	i	i	i
COc1cccc(N2CC(C(=O)Nc3nnc(SCCN4CCOCC4)s3)CC2=O)c1 (stereo not drawn)	i	i	i	i	i
Nc1nc(NCC2CCCO2)nc(Nc2ccc(Cl)cc2)c1[N+](=O)[O-] (stereo not drawn)	i	i	i	i	6.83*
CCn1c(C)cs/c1=N\C(=S)Nc1ccccc1C	i	i	i	i	i
C/C(N)=C(/C#N)C(=O)CN1C(=O)NC(Cc2c[nH]c3ccccc23)C1=O (stereo not drawn)	i	i	i	i	i
NC(=O)Cn1nc([N+](=O)[O-])nc1Oc1ccccc1C(=O)N1CCOCC1	i	-4.57*	i	i	i
CC(O)(C#CCN1CCOCC1)c1ccccc1 (stereo not drawn)	i	nt	i	nt	nt
CC(=O)NN1C(=O)/C(=C\c2ccccc2)SC1=S	i	i	i	i	9.46*
Cc1ccc(-n2c(SCC(=O)Nc3ccc(N4CCOCC4)cc3)nc3ccccc3c2=O)cc1	i	i	i	i	i
COc1ccc2oc(=O)c(C(=O)C[n+]3cccc(C)c3)cc2c1	-10.4*	i	i	i	i
CCOc1cc(N)c(Cl)cc1C(=O)NCC1CN(Cc2ccc(F)cc2)CCO1 (stereo not drawn)	i	-8.62*	i	i	i
COc1ccc(N(C(=O)c2cnccn2)C(C(=O)NC2CCCCC2)c2cc(OC)c(OC)c(OC)c2)cc1 (stereo not drawn)	i	i	i	i	i
CN(C)c1ccc(/C=C(\Cl)c2nc3ccccc3s2)cc1	nt	i	nt	i	i
COc1ccc(Cc2nnc(NC(=O)C3CC(=O)N(c4ccccc4)C3)s2)cc1OC (stereo not drawn)	i	i	i	i	i
COc1ccc(/C=N/Nc2nc(Nc3ccccc3)nc(N3CCCC3)n2)cc1	i	-5.93*	i	i	i
Cn1cccc1CC(=O)N/N=C/c1ccc(Cl)cc1	i	i	i	i	10.9*
Cc1ccc(C2C=C(c3ccccc3)Nc3ncnn32)cc1 (stereo not drawn)	i	i	i	i	7.81*
Cc1nc(N2CCN(c3ccccn3)CC2)c2c(C)c(C(=O)Nc3ccc(F)cc3Cl)sc2n1	-7.41*	i	i	i	i
COc1ccc(S(=O)(=O)O/N=C2\CCCc3ccccc32)cc1	i	-4.67*	i	i	i
Cc1cc(C(=O)Nc2c(C)nn(Cc3ccc(F)cc3)c2C)on1	i	-4.88*	i	i	i
COc1ccccc1Oc1ccc(S(=O)(=O)N2CCCC2)cc1	i	-6.15*	i	i	i

Screening results: PubChem, Johns Hopkins Ion Channel Center
